What is called IC50 is the concentration at which inhibition is half-maximal.

For experiment [1], the target named is T1, Sodium- and chloride-dependent glycine transporter 1 (Homo sapiens, UniProt P48067).
T1 sequence (P48067 whole entry): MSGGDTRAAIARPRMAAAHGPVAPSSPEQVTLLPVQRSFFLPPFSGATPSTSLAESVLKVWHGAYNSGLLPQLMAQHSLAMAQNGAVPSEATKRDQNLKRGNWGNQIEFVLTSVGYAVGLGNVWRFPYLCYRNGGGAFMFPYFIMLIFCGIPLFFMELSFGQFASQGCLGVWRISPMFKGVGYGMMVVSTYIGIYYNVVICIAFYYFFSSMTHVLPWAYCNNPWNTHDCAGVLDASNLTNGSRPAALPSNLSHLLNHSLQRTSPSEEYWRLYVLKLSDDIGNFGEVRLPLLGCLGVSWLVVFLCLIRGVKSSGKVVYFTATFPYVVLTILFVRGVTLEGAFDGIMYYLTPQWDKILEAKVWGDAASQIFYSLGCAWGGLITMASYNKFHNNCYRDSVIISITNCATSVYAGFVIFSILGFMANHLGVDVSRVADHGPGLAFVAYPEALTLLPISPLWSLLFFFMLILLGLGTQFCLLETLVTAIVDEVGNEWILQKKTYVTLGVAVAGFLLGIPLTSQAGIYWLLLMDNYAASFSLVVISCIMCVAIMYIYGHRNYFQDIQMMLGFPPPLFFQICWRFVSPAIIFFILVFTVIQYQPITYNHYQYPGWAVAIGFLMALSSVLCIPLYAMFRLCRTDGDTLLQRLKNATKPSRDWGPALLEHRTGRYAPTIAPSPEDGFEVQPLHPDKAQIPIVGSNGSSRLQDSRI
The experiment in a line: Inhibition of human GlyT1 expressed in CHO cells assessed as inhibition of [3H]glycine uptake preincubated for 1 mins measured after 2 hrs by liquid scintillation counting. In kind it is cell-based.

The target of experiment [2] is T1, Sodium- and chloride-dependent glycine transporter 1. The experiment in a line: Inhibition of GlyT1 in human JAR cells assessed as inhibition of [3H]glycine uptake preincubated for 1 mins measured after 2 hrs by liquid scintillation counting. It is filed as cell-based. Summed up:
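[3H]glycine (final 10 µM) was added for 2 h at room temperature; nonspecific uptake was defined with 10 mM glycine. Cells were lysed in NaOH and counted by liquid scintillation. IC50 values are from at least three measurements, mean ± SEM.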

As to `O=C(N[C@@H](c1ccccc1)[C@@H]1CCCCN1)c1cccc(C(F)(F)F)c1Cl`, the results for the IC50 in experiment [1] and in experiment [2] were 314 nM and 80.1 nM, respectively.
With `O=C(N[C@@H](c1ccccc1)[C@@H]1CCCCN1)c1cccc(C(F)(F)F)c1I`, in experiment [2], the IC50 is 43 nM.

For the origin of these results see ChEMBL document CHEMBL1938298, “Synthesis and characterization of [¹²⁵I]2-iodo N-[(S)-{(S)-1-methylpiperidin-2-yl}(phenyl)methyl]3-trifluoromethyl-benzamide as novel imaging probe for glycine transporter 1” (Bioorg Med Chem, 2011).
